In series [1] the test system is K-562 chronic myeloid leukemia cells. Nature of the series: Antiproliferative screening, IncuCyte cell growth. It is filed as cell-based. The settings on record: Homo sapiens, K562, 72 h, read-out: IC50 K-562.
Series [2] has as its system LN-229 glioblastoma cells. The series is described as follows: Antiproliferative screening, MTS cell viability assay. It is filed as cell-based. The settings on record: Homo sapiens, LN-229, 72 h, read-out: IC50 LN-229. (In general: Tetrazolium dyes change colour on reduction, which living cells bring about.)
The test system of series [3] is Capan-1 pancreatic adenocarcinoma cells. Described as above. It is filed as cell-based. The settings on record: Homo sapiens, CAPAN-1, 72 h, read-out: IC50 Capan-1.
For series [4], the system named is HEL 299 normal human lung fibroblasts. The series is described as follows: Antiproliferative screening on noncancerous cells. The settings on record: Homo sapiens, HEL 299, read-out: IC50 HEL 299.
A further series concerns human coronavirus OC43. Nature of the series: Antiviral assay, virus-induced cytopathic effect, MTS, HEL cells. In kind it is cell-based. As to conditions: HEL cell culture. In general terms: Cytopathic effects are the visible damage that an infection or toxin causes in cultured cells.
Series [5] in a line: in vitro. The settings on record: human.
In another series the test system is HIV-1 NL4.3. The series is described as follows: Antiretroviral assay in MT-4 cells, cytopathic effect. It is filed as cell-based. The essentials: (§1)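 MT-4 cells (1 × 10^6 cells/mL) were pre-incubated with test compound for 30 min at 37 °C. HIV-1 NL4.3 or HIV-2 ROD was then added according to the CCID50 of the viral stock. Cytopathic effect was scored microscopically 5 days post-infection. […] SI was taken as the CC50/EC50 ratio.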

Series [6] deals with DND-41 acute lymphoblastic leukemia cells. Nature of the series: Antiproliferative screening, IncuCyte cell growth. As to conditions: Homo sapiens, DND41, 72 h, read-out: IC50 DND-41. In kind it is cell-based.
The test system of series [7] is HCT-116 colorectal carcinoma cells. The series is described as follows: Antiproliferative screening, MTS cell viability assay. It is filed as cell-based. As to conditions: Homo sapiens, HCT-116, 72 h, read-out: IC50 HCT-116.
Series [8] concerns HL-60 acute myeloid leukemia cells. The series is described as follows: Antiproliferative screening, IncuCyte cell growth. It is filed as cell-based. As to conditions: Homo sapiens, HL-60, 72 h, read-out: IC50 HL-60.
The subject of the next series is HIV-2 ROD. The series is described as follows: Antiretroviral assay in MT-4 cells, cytopathic effect. It is filed as cell-based. The method in brief: as §1
Series [9] in a line: Cytotoxicity in MT-4 cell culture. In kind it is cell-based. The settings on record: human, MT-4 cells.
Series [10] concerns Z-138 non-Hodgkin lymphoma cells. The series is described as follows: Antiproliferative screening, IncuCyte cell growth. It is filed as cell-based. As to conditions: Homo sapiens, Z-138, 72 h, read-out: IC50 Z-138.
The subject of series [11] is NCI-H460 lung carcinoma cells. The series is described as follows: Antiproliferative screening, MTS cell viability assay. In kind it is cell-based. As to conditions: Homo sapiens, NCI-H460, 72 h, read-out: IC50 NCI-H460.
Series [12] is described as follows: in vitro. As to conditions: human. The source holds these as a separate data set.
Series [13] concerns human solid tumor and leukemia cell lines. In kind it is cell-based. The settings on record: read-out: Antiproliferative IC50 across cancer cell lines.
Series [14] has as its system C. violaceum ATCC31532 QS-reporter strain. Nature of the series: Anti-QS screening, violacein production. In kind it is cell-based. As to conditions: Chromobacterium violaceum, ATCC31532, read-out: Anti-QS IC50.
Another series relates to MT-4 cells. Nature of the series: Cytotoxicity in MT-4 cell culture. As to conditions: read-out: Cytotoxicity (CC50); MT-4 cell culture. It is filed as cell-based.

Read-outs that look alike come from different tables or passages of the source. A value given as a limit tells only on which side of the number the result lay.

Usually IC50 stands for the concentration needed to halve the response being measured. For orientation: EC50 means the concentration that produces a half-maximal response.

Turning to `CCN(CC)CCCC(C)Nc1ccnc2cc(Cl)ccc12` (stereo not drawn) [CQ, chloroquine, reference compound], the IC50 in series [1] was determined as 50.6 ± 2.9 µM; in [2], 8.9 ± 2.3 µM; in [3], 46.1 ± 1.3 µM; in series [4], 84.7 ± 15.3 µM; in [6], 59.5 ± 3.5 µM; in series [7], 65.5 ± 7.3 µM. In addition, the results for the IC50 in series [8], in [10] and in series [11] were over 100 µM, 47.4 ± 5.3 µM and over 100 µM, respectively. Besides, the “SI, selectivity index (CC50 to EC50 ratio) OC43” value with human coronavirus OC43 turned out to be 31.4. Further, the selectivity ratio in “in vitro [5]” was about 30. For the same compound, the “SI, selectivity index (CC50 to EC50 ratio) HIV-1 NL4.3” value in the series on HIV-1 NL4.3 (MT-4 cell culture) is given as over 3.2. Also, the “SI, selectivity index (CC50 to EC50 ratio) HIV-2 ROD” value with HIV-2 ROD (MT-4 cell culture) was over 26.3. The compound further yielded a CC50 at 5 days in [9] of over 100 µM. In addition, the “SI, selectivity index (CC50 to EC50 ratio) 229E” value with human coronavirus 229E was found to be 29.1. The compound also had a CC50 in “in vitro [12]” of 40.8 ± 2.2 µM.
`O=C(NCCCCNc1ccnc2ccccc12)c1ccccc1NCc1ccccc1` [Compound 10, 2-(Benzylamino)-N-[4-(quinolin-4-ylamino)butyl]benzamide]: the IC50 in series [1] amounted to 5.9 ± 3.5 µM; in series [2], 3 ± 2 µM; in series [3], 4.2 ± 3.4 µM; in [4], 33.6 ± 15.6 µM; in series [6] it was 8 ± 3.2 µM; in [7], 7.4 ± 1.5 µM. Moreover, the half-maximal inhibitory concentration (IC50) in [8] was 14.9 ± 7.3 µM; in series [10], 4.6 ± 2 µM; in series [11], 2.2 ± 0.8 µM. Besides, the “SI, selectivity index (CC50 to EC50 ratio) 229E” value with human coronavirus 229E (HEL cell culture) is over 7. Besides, in “in vitro [12]”, the CC50 was 5.6 ± 3 µM.
For the compound `Nc1ccccc1C(=O)NCCCCNc1ccnc2ccccc12` [Compound 11, 2-Amino-N-[4-(quinolin-4-ylamino)butyl]benzamide], the IC50 in series [1] was 18.7 ± 6.7 µM; in series [2], 39.7 ± 4.4 µM; in [3] it was 62.2 ± 9.7 µM; in series [4], 41.6 ± 1.2 µM; in series [6], 59.6 ± 1.7 µM; in series [7], 45.4 ± 4.9 µM. Besides, the values for the IC50 in [8], in series [10] and in series [11] were 44.7 ± 11 µM, 31.2 ± 1.1 µM and 87.4 ± 12.6 µM, respectively. For the same compound, in the series on human coronavirus 229E (HEL cell culture), the “SI, selectivity index (CC50 to EC50 ratio) 229E” value worked out at 6.0. The CC50 in “in vitro [12]” stood at 46.3 ± 1.2 µM.
For the compound `Nc1cc(Cl)ccc1C(=O)NCCCCNc1ccnc2cc(Cl)ccc12` [Compound 12, 2-Amino-4-chloro-N-{4-[(7-chloroquinolin-4-yl)amino]butyl}benzamide], the IC50 in series [1] is 8.4 ± 3.2 µM; in series [2] it was 2.8 ± 1.2 µM; in series [3], 6.3 ± 2.8 µM; in [4], 7.4 ± 1.2 µM; in series [13], 2 to 10 µM; in series [6], 9.2 ± 2.2 µM. The IC50 in [7] was determined as 8.9 ± 3 µM; in series [8], 9.8 ± 3.5 µM; in [10], 7.2 ± 2.6 µM; in series [11], 7.3 ± 1.5 µM. Moreover, the “SI, selectivity index (CC50 to EC50 ratio) OC43” value in the series on human coronavirus OC43 is over 10.4. In the series with human coronavirus 229E (HEL cell culture), the “SI, selectivity index (CC50 to EC50 ratio) 229E” value came to 4.6. Besides, the CC50 in the series “in vitro [12]” was found to be 8.3 ± 0.78 µM.
As for `Nc1ccc(Br)cc1C(=O)NCCCCNc1ccnc2cc(Cl)ccc12` [Compound 13, 2-Amino-5-bromo-N-{4-[(7-chloroquinolin-4-yl)amino]butyl}benzamide], the IC50 is 7.7 ± 1.1 µM in [1]; 3.1 ± 0.8 µM in [2]; 5.4 ± 1.8 µM in series [3]; 3.7 µM in series [14]; 7.8 ± 1.8 µM in series [4]; 2 to 10 µM in [13]. For the same compound, the half-inhibitory concentration (IC50) was 7.8 ± 4.1 µM in series [6]; 7 ± 0.3 µM in [7]; 10.3 ± 3.2 µM in series [8]; 6 ± 2.6 µM in series [10]; 5.3 ± 0.4 µM in series [11]. Further, the “SI, selectivity index (CC50 to EC50 ratio) OC43” value with human coronavirus OC43 amounted to 5.0. Also, in the series with human coronavirus 229E (HEL cell culture), the “SI, selectivity index (CC50 to EC50 ratio) 229E” value is 5.4. The CC50 in the series “in vitro [12]” worked out at 7.5 ± 1.3 µM.
On to `COc1cc(NC(C)CCCNC(=O)c2ccccc2N)c2ncccc2c1` (stereo not drawn) [Compound 14, 2-Amino-N-{4-[(6-methoxyquinolin-8-yl)amino]pentyl}benzamide], for which the IC50 in [1], in series [2], in series [3], in series [4], in series [6] and in series [7] was over 100 µM in each case. Besides, the results for the IC50 in [8], in series [10] and in series [11] were over 100 µM, over 100 µM and 76.7 ± 25 µM, respectively. For the same compound, the “SI, selectivity index (CC50 to EC50 ratio) HIV-1 NL4.3” value in the series with HIV-1 NL4.3 (MT-4 cell culture) came to 8.4. This compound also yielded a CC50 at 5 days in [9] of 78.2 ± 9.3 µM.
Regarding `COc1cc(NC(C)CCCNC(=O)c2cc(Br)ccc2N)c2ncccc2c1` (stereo not drawn) [Compound 16, 2-Amino-5-bromo-N-{4-[(6-methoxyquinolin-8-yl)amino]pentyl}benzamide], the IC50 in series [1], in series [2], in series [3], in [4], in series [6] and in series [7] was over 100 µM each time. Also, the IC50 in series [8], in series [10] and in [11] was over 100 µM each time. Further, the “SI, selectivity index (CC50 to EC50 ratio) HIV-1 NL4.3” value with HIV-1 NL4.3 (MT-4 cell culture) amounted to 4.0. The CC50 at 5 days in series [9] came out at 56.4 ± 1.6 µM.
`Cc1nc(CN)cc2c1[nH]c1ccccc12` [HA, (1-methyl-9H-pyrido[3,4-b]indol-3-yl)methanamine, reference compound]: the half-inhibitory concentration (IC50) in series [1] is over 100 µM; in series [2] it was over 100 µM; in series [3], 68.6 ± 3.4 µM; in series [4] it was over 100 µM; in series [6], over 100 µM; in [7], over 100 µM. The IC50 was over 100 µM in series [8], 57.4 ± 32.6 µM in series [10] and 85.1 ± 14.8 µM in [11]. The compound also returned a CC50 at 5 days in series [9] of 22.3 ± 4.9 µM. This compound also came in with a CC50 in “in vitro [12]” of over 100 µM.
`CC(Cn1cnc2c(N)ncnc21)OCP(=O)(O)O` (stereo not drawn) [PMPA, 2-phosphonomethoxypropyl adenine]: the EC50 in the series with HIV-1 NL4.3 (read-out: Antiviral activity (EC50) HIV-1 NL4.3, MT-4 cell culture, 5 days post-infection) was 1.6 µM; with HIV-2 ROD (read-out: Antiviral activity (EC50) HIV-2 ROD, MT-4 cell culture, 5 days post-infection), 0.6 µM. In addition, the CC50 with MT-4 cells is over 100 µM.
In the case of `COc1cc(NC(C)CCCN)c2ncccc2c1` (stereo not drawn) [PQ, primaquine, reference compound], the IC50 in series [1] was 40.5 ± 6 µM; in series [2] it was 45.4 ± 1.2 µM; in [3], 45.6 ± 3.5 µM; in series [4] it was over 100 µM; in [6], 50.2 ± 16.7 µM; in series [7], 53.9 ± 4.2 µM. Moreover, the IC50 in series [8] was 28.4 ± 1.6 µM; in series [10], 11.4 ± 1.1 µM; in series [11], over 100 µM. Moreover, the “Anti-HIV / antiretroviral activity in words” value with HIV-1 NL4.3 (MT-4 cells) and in the series on HIV-2 ROD (MT-4 cells) was “no anti-HIV activity” each time. Further, in series [9], the CC50 at 5 days was 17.9 ± 8 µM. Moreover, the CC50 in the series “in vitro [12]” was over 100 µM.
With `CCC(CC)COC(=O)[C@H](C)N[P@](=O)(OC[C@H]1O[C@@](C#N)(c2ccc3c(N)ncnn23)[C@H](O)[C@@H]1O)Oc1ccccc1` [Remdesivir, remdesivir, reference compound], in the series on human coronavirus OC43, the “SI, selectivity index (CC50 to EC50 ratio) OC43” value is over 250. The “SI, selectivity index (CC50 to EC50 ratio) 229E” value in the series with human coronavirus 229E (HEL cell culture) is over 160. The CC50 in “in vitro [12]” was over 10 µM.

Source of the values: PMC8741576 (Molecular Diversity, 2022).
